This note sets out measurements from ChEMBL document CHEMBL4513216, “Probing the Open Global Health Chemical Diversity Library for Multistage-Active Starting Points for Next-Generation Antimalarials” (ACS Infect Dis, 2020).

This series can be described thus: Toxicity liver stage against HepG2, at 10uM. It counts as cell-based. Also noted: test concentration 10 uM, cell line HepG2-A16-CD81EGFP. To be noted: human, HepG2-A16-CD81EGFP cells; read-out: INHIBITION
Put shortly: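 Uninfected HepG2-A16-CD81EGFP cells, 3 × 10^3 per well, 1536-well, plated on prespotted compound at 10 μM final, parasite-free screening media added to match infected plates; puromycin 10 μM positive, DMSO 0.5% negative; run in parallel with 48 h PbLuc assay at 37 °C, 5% CO2; viability by CellTiter-Glo luminescence, normalized to controls.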
As for `CN(CCc1ncnn1C1Cc2ccccc2C1)C1CCS(=O)(=O)C1` (stereo not given), the cytotoxicity at 10 µM is -3.54%.

As for `O=C([C@H]1COC[C@H]2CN(CC3CC3)C[C@H]21)N1CCOCC1`, the cytotoxicity at 10 µM was found to be 11.8%.

For `Cc1nnc(CN(Cc2ccco2)Cc2cccc3c2OCO3)n1C`, the cytotoxicity at 10 µM is -0.535%.

As for `CCN(CC)S(=O)(=O)c1ccc2c(c1)N(Cc1cccnc1)C(=O)CS2`, the cytotoxicity at 10 µM was 1.82%.

With `O=C1CC[C@@H]2[C@@H](CCN2S(=O)(=O)C2CC2)N1CC1CC1`, the cytotoxicity at 10 µM is -79.4%.

In the case of `c1ccc(-n2cc(CN3CCCCC3Cn3cncn3)nn2)cc1` (stereo not given), the cytotoxicity at 10 µM was -14.2%.

Turning to `O=C1CSC(c2ccc(F)c(Cl)c2)c2c(n(C3CCOCC3)[nH]c2=O)N1` (stereo not given), the cytotoxicity at 10 µM was determined as 3.4%.

Regarding `Cc1cc(C)nc(NC2CC(=O)N(C(C)(C)C)C2)n1` (stereo not given), the cytotoxicity at 10 µM was -5.81%.

In the case of `O=C1CCOC[C@]2(CN(Cc3ccccc3)C[C@H]2c2cccc(F)c2)N1`, the cytotoxicity at 10 µM was -0.0186%.

Take `O=C1NC2(CCN(C(=O)c3ccccc3)CC2)CC1c1cccnc1` (stereo not given): the cytotoxicity at 10 µM was -10.9%.

For the compound `CC1(C)[C@@H]2CC=C(CN3CCCn4nc(C(=O)NCCO)cc4C3)[C@H]1C2`, the cytotoxicity at 10 µM is -40.3%.

As to `CCc1nc(NCC(=O)N2CCOCC2)c2c(n1)c(C)nn2CC`, the cytotoxicity at 10 µM worked out at 7.05%.

For the compound `O=C(c1ccc(S(=O)(=O)NCc2ccncc2)cc1)N1CCNCC1`, the cytotoxicity at 10 µM turned out to be 2.3%.

Regarding `CC(C)N1CCc2c(C#N)c(NCc3ccco3)n3cnnc3c2C1`, the cytotoxicity at 10 µM was -2.02%.

Take `CN(C)c1cccc(C(=O)Nc2cn(C)c(=O)n(C)c2=O)c1`: the cytotoxicity at 10 µM stood at 3.34%.

For the compound `COc1cc(Cl)c(C)cc1-n1nnc(C(=O)O)c1C`, the cytotoxicity at 10 µM is -8.29%.

Consider `CC(C)n1cnc2c1C(C(=O)N1CCCC1)N(S(C)(=O)=O)CC2` (stereo not given), for which the cytotoxicity at 10 µM was -5.15%.

Consider `N#Cc1c(SCCN2CCCCC2)sc2c(O)cc(O)nc12`, for which the cytotoxicity at 10 µM is -13.1%.

In the case of `NCC1CCCCN1C(=O)Cc1ccc(F)c(F)c1` (stereo not given), the cytotoxicity at 10 µM is -1.5%.

Take `Cc1cc(C(=O)N2CCc3nc4sc(C)cc4c(=O)n3CC2)on1`: the cytotoxicity at 10 µM was -16.2%.

Consider `CN(C)CCC1CN(C(=O)c2cccc3c2OCC3)CCO1` (stereo not given), for which the cytotoxicity at 10 µM came to 2.13%.

For the compound `COCCN1CCC(c2nc3ccc(NC4CCC4)cn3n2)CC1`, the cytotoxicity at 10 µM is -119%.

With `CN(Cc1ncnn1C)C1CCN(c2sccc2C#N)C1=O` (stereo not given), the cytotoxicity at 10 µM is 10.2%.

With `Cc1ccc(C(=O)N2CCC(c3nccn3C(C)C)CC2)c(=O)[nH]1`, the cytotoxicity at 10 µM came to 4.75%.

As to `CCOC(=O)CCCc1ccc2c(c1)CC(=O)N2`, the cytotoxicity at 10 µM amounted to 1.23%.

For the compound `CC(C)c1noc(C(C)N2CCN(CCCN3CCCC3=O)CC2)n1` (stereo not given), the cytotoxicity at 10 µM is -14.3%.

On to `CCC(=O)N1CCCC(c2ncc3c(n2)CCN(C)C3)C1` (stereo not given), for which the cytotoxicity at 10 µM is -8.77%.

For `COc1ccccc1NC(=O)NCC(O)c1ccc(F)cc1F` (stereo not given), the cytotoxicity at 10 µM came to 4.1%.

On to `CC(C)Oc1ncccc1CNC(=O)c1cc[nH]n1`, for which the cytotoxicity at 10 µM is -9.12%.

As to `O=C(N[C@H]1CN(Cc2cccs2)[C@@H]2CCCO[C@H]12)c1cccnc1`, the cytotoxicity at 10 µM is -5.24%.

Regarding `CC(=O)c1ccc(-n2c(C)cn(CCC(=O)NC(N)=O)c2=O)cc1`, the cytotoxicity at 10 µM came to 14.3%.

For `COc1ccc(CNC(=O)CCCc2nnc3ccc(OC)nn23)cc1`, the cytotoxicity at 10 µM was -5.36%.

Regarding `Cc1cc(NC(=O)c2ccccc2Br)n(C)n1`, the cytotoxicity at 10 µM is -6.61%.

In the case of `O=S1(=O)NCC2(CCN(c3ncc(F)cn3)CC2)COc2ccccc21`, the cytotoxicity at 10 µM turned out to be 4.74%.

As for `Cc1cccc2nc(CN3CCCC3Cn3cccn3)cn12` (stereo not given), the cytotoxicity at 10 µM was found to be 0.893%.

Regarding `Cc1noc(Cl)c1CCC(=O)N1CCC(Nc2cccnn2)CC1`, the cytotoxicity at 10 µM was -2.57%.

For the compound `CC(C)c1ccc(O)c(C(=O)NC2CCN(c3ncccn3)CC2)c1`, the cytotoxicity at 10 µM was 9.81%.

Turning to `Cc1cccc(-c2noc([C@@H]3C[C@@H](O)CN3C3CCOCC3)n2)c1`, the cytotoxicity at 10 µM was determined as 4.9%.

Consider `COc1cccc2c1N(Cc1nc3c(cnn3C)c(=O)[nH]1)CCC2`, for which the cytotoxicity at 10 µM was -4.15%.

On to `CC(C)(C)c1ccc(C(=O)C2CCCN(C(=O)CNS(C)(=O)=O)C2)cc1` (stereo not given), for which the cytotoxicity at 10 µM amounted to 4.1%.

Take `O=C1CO[C@@H]2CNC[C@H]2N1CC1CC1`: the cytotoxicity at 10 µM is -95.7%.

In the case of `OC1(CNc2ccc(F)cc2)CCNCC1`, the cytotoxicity at 10 µM came to 2.4%.

On to `Fc1ccc(OCc2nnc([C@H]3CCN(Cc4cccnc4)C3)o2)cc1`, for which the cytotoxicity at 10 µM was -5.72%.

With `CCCc1cc(C(=O)N(C)Cc2ccc(OC)c3ncccc23)n(C)n1`, the cytotoxicity at 10 µM came out at 37.2%.

With `N#Cc1nc(COc2ccc3c(c2)OCO3)oc1N1CCCCCC1`, the cytotoxicity at 10 µM was -34.6%.

As to `Cc1cc(CN2C[C@@H]3COC[C@@H](C(=O)N4CCCCO4)[C@@H]3C2)no1`, the cytotoxicity at 10 µM was -80.6%.

`Cc1cc(N(C)CCOc2ccccc2F)nc(N)n1`: the cytotoxicity at 10 µM came out at 20.1%.

For the compound `Cc1cc(C)n(C2CN(CCC(=O)NC3CCCCC3)C2)n1`, the cytotoxicity at 10 µM turned out to be 1.04%.

Regarding `O=C(c1cscn1)N1CCC(Cc2cnc3[nH]ccc3c2)C1` (stereo not given), the cytotoxicity at 10 µM was -26.5%.

As for `Cc1ccsc1C(=O)N1CCn2cnc(COCC3CC3)c2C1`, the cytotoxicity at 10 µM was 6.93%.

For `CN1CCCN(C(=O)c2cnc(Cc3c(Cl)cccc3Cl)nc2O)CC1`, the cytotoxicity at 10 µM was -0.862%.

Regarding `O=C(c1cccc(-n2cccn2)c1)N1CCCOC(Cn2cccn2)C1` (stereo not given), the cytotoxicity at 10 µM is -6.58%.

For `CCC(O)CN1CCN(C(=O)c2ccc(N(C)C)nn2)CC1` (stereo not given), the cytotoxicity at 10 µM is -6.83%.

With `COC(=O)N1CCC(NC(=O)CC(C)CCc2ccccc2)CC1` (stereo not given), the cytotoxicity at 10 µM was determined as 4.6%.

With `CS(=O)(=O)NCCC(=O)N1CCN(S(=O)(=O)c2ccc(Br)cc2)CC1`, the cytotoxicity at 10 µM is -29.6%.

Consider `COCC(C)N(C)C(=O)NC1CCN(c2ncccn2)CC1` (stereo not given), for which the cytotoxicity at 10 µM was -12.5%.

On to `CC(=O)N1CCC(N2CC[C@H](c3nc4cc(F)ccc4o3)C2)CC1`, for which the cytotoxicity at 10 µM worked out at 2.23%.

`Cc1oncc1C(=O)NCC1(O)CCc2ccccc2C1` (stereo not given): the cytotoxicity at 10 µM was -6.29%.

For the compound `Cc1ccc(N2C[C@H]3OCC[C@H]3[C@H](C(=O)NC3CCC3)C2)nn1`, the cytotoxicity at 10 µM is -69.9%.

For the compound `Cc1cnc(C)c(N2CCC(c3nnc(CN(C)C)n3C3CC3)CC2)n1`, the cytotoxicity at 10 µM is -0.918%.

Regarding `CC(C)c1nc(C2CCCN(C(=O)c3ccc(N(C)C)nn3)C2)no1` (stereo not given), the cytotoxicity at 10 µM is -9.71%.

`Cc1cccc(N2CCC(NC(=O)CCCc3cccs3)CC2)n1`: the cytotoxicity at 10 µM was -12.5%.

Regarding `CN(C)Cc1ccnc(C2CN(CCc3ccccc3)CCO2)n1` (stereo not given), the cytotoxicity at 10 µM was -16.5%.

In the case of `CCCn1c(C)c(CC(=O)NCCOC)c2c1CC(C)(C)CC2=O`, the cytotoxicity at 10 µM was -1.01%.

On to `CCN1CC(C(=O)N2CC(Oc3ccccc3Cl)C2)CC1=O` (stereo not given), for which the cytotoxicity at 10 µM is -2.83%.

As to `Cc1ccc(C(=O)N2C[C@H](N3CCOCC3)[C@@H]3OCCC[C@@H]32)cn1`, the cytotoxicity at 10 µM was -108%.

Regarding `FC(F)(F)c1cc(C2CCNCC2)nc(-c2ccsc2)n1`, the cytotoxicity at 10 µM came out at 8.6%.

In the case of `O=C(O)[C@]12CCCN(Cc3cccnc3)[C@@H]1CCN(c1cnccn1)C2`, the cytotoxicity at 10 µM is 4.63%.

With `CN(C)C(=O)CN1CCOCC2(C1)CN(c1ncccn1)CCO2` (stereo not given), the cytotoxicity at 10 µM came to 1.71%.

Consider `CCO[C@H]1CN(C)C[C@@H]1NC(=O)c1c[nH]nc1C1CCCCC1`, for which the cytotoxicity at 10 µM is -5.56%.

As to `O=C(c1ccncc1)N1CCc2ncnc(C3CCOC3)c2CC1` (stereo not given), the cytotoxicity at 10 µM was -73.2%.

In the case of `CN(Cc1nc(Cc2cccc(C(F)(F)F)c2)no1)C1CCCCC1`, the cytotoxicity at 10 µM is 1.99%.

As to `Cn1ccc(C(=O)N2CCC[C@]3(C[C@@H](OCc4ccccn4)CO3)C2)n1`, the cytotoxicity at 10 µM is 0.333%.

For the compound `CC1(C)CN(Cc2cc(C3CCCCC3)no2)CC[C@]1(C)O`, the cytotoxicity at 10 µM was -4.59%.

In the case of `COCc1cnc2n1CCN(C(=O)c1ocnc1C)C2C` (stereo not given), the cytotoxicity at 10 µM is -1.91%.

`CC(C)Oc1ccc(CNC(=O)CN(C)S(C)(=O)=O)cc1F`: the cytotoxicity at 10 µM is -3.1%.

As for `COCC1N(C(=O)Nc2ccccc2)C2CCC1(O)CC2` (stereo not given), the cytotoxicity at 10 µM worked out at 3.15%.

As for `CCn1nc(CC(C)C)cc1C(=O)NCCCOC`, the cytotoxicity at 10 µM was -18.8%.

In the case of `O=C(NCc1cc(=O)n2c(n1)CN(CC1CCOC1)CCC2)C1CC1` (stereo not given), the cytotoxicity at 10 µM was -11.2%.

On to `COCC(=O)N1CCC(c2csc(NC(C)=O)n2)CC1`, for which the cytotoxicity at 10 µM was -28.6%.

`Cc1cc(C)n(Cc2ccc(C(=O)NCCN3CCOCC3)cc2)n1`: the cytotoxicity at 10 µM is -14.8%.

For the compound `CCn1cc2c(n1)C(COC)CN(Cc1ccoc1)C2` (stereo not given), the cytotoxicity at 10 µM is 7.89%.

Consider `Cc1ccc2c(c1)nc1n2[C@@H](CNC(=O)c2ccccn2)COC1`, for which the cytotoxicity at 10 µM was 7.82%.

`CCS(=O)(=O)N1CCn2c(COCC3CCOCC3)cnc2C1C` (stereo not given): the cytotoxicity at 10 µM was determined as 11%.

Consider `O=C(c1ccccc1)N1CCN(C2CCc3ccc(F)cc32)CC1` (stereo not given), for which the cytotoxicity at 10 µM amounted to 11.1%.

Take `CNC(=O)CN1CCOCC12CCN(C(=O)c1ccccc1)CC2`: the cytotoxicity at 10 µM was -82.2%.

As to `Cc1noc([C@@]23CCO[C@@H]2CCN(Cc2scnc2C)C3)n1`, the cytotoxicity at 10 µM is -111%.

With `N#Cc1cnc2cc(F)cc(F)c2c1NC1CCN(CC(N)=O)CC1`, the cytotoxicity at 10 µM was determined as 0%.

Consider `Cc1nn(C2CCS(=O)(=O)C2)c(C)c1CC(=O)NCc1ccccc1Cl` (stereo not given), for which the cytotoxicity at 10 µM was -0.178%.

Turning to `CN1CCOC(CNCc2coc(-c3ccccc3)n2)C1` (stereo not given), the cytotoxicity at 10 µM was -5.1%.

For `COc1ccc(NCC(=O)NCC(=O)N2CCCC2)c(C(F)(F)F)c1`, the cytotoxicity at 10 µM was 6.78%.

As to `COc1ccccc1OCCC(=O)N1CCCCC1c1nccs1` (stereo not given), the cytotoxicity at 10 µM is -15.7%.

As for `Cc1nn(C)c(N2CCOCC2)c1CNC1CCc2ccccc2C1` (stereo not given), the cytotoxicity at 10 µM is -11.4%.

Consider `Cc1nc(CN(C)c2nccc(N(C)C)n2)cs1`, for which the cytotoxicity at 10 µM is -9.86%.

As to `N#Cc1ccc(S(=O)(=O)Nc2cnn(C3CCOCC3)c2)cc1`, the cytotoxicity at 10 µM was -11.3%.
